# Source: ChEMBL document CHEMBL2311469, “Development of new cathepsin B inhibitors: combining bioisosteric replacements and structure-based design to explore the structure-activity relationships of nitroxoline derivatives” (J Med Chem, 2013)
# Active and inactive are the calls of the source. The calls are words filed in the database; no cut-off is given here.
# Experiments:
# Cathepsin B [1] = biological target: T1, Cathepsin B (Homo sapiens, UniProt P07858); assay: Competitive inhibition of human recombinant cathepsin B exopeptidase activity using Abz-Gly-Ile-Val-Arg-Ala-Lys(Dnp)-OH substrate assessed as inhibition constant for enzyme-inhibitor complex
# In short: (§1)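 Human recombinant catB, preactivated 5 min at 37 °C in assay buffer containing 0.1% PEG 8000, 5 mM DTT and 1.5 mM EDTA. […] Exopeptidase: 60 mM acetate pH 5.0, Abz-GIVRAK(Dnp)-OH 1/3/6 μM (Km 6.3 μM). Inhibitor 0–200 μM, 5% DMSO, 37 °C, fluorescence rate; two runs in duplicate.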
# Cathepsin B [2] = biological target: T1, Cathepsin B; assay: Mixed inhibition of human recombinant cathepsin B endopeptidase activity using Z-Arg-Arg-AMC substrate assessed as inhibition constant for enzyme-substrate-inhibitor complex
# Cathepsin B [3] = biological target: T1, Cathepsin B; assay: Mixed inhibition of human recombinant cathepsin B […] assessed as inhibition constant for enzyme-inhibitor complex
# MCF-10A = assay: Inhibition of human MCF10A neoT cell invasion expressing c-Ha-Ras oncogene at 5 uM after 30 mins relative to DMSO-treated control; type: functional; settings: 72 h, in the assay text read “after 72 hrs” for “after 30 mins”
# In short: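 xCELLigence CIM-16 invasion assay. Upper chamber coated with 5 mg/mL Matrigel; lower well coated with bovine fibronectin. Compound 5 μM or 0.05% DMSO in both chambers, equilibrated 30 min at 37 °C. Then 3 × 10^4 cells seeded in serum-free medium, cell index read every 15 min for 72 h. Invasion = cell index with compound / DMSO; mean ± SD, n = 4, two experiments.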
# Cathepsin B [4] = biological target: T1, Cathepsin B; assay: Inhibition of human recombinant cathepsin B exopeptidase activity using Abz-Gly-Ile-Val-Arg-Ala-Lys(Dnp)-OH substrate
# Cathepsin B [5] = biological target: T1, Cathepsin B; assay: Inhibition of human recombinant cathepsin B endopeptidase activity using Z-Arg-Arg-AMC substrate
# Cathepsin B [6] = biological target: T1, Cathepsin B; assay: Noncompetitive inhibition of human recombinant cathepsin B exopeptidase activity using Abz-Gly-Ile-Val-Arg-Ala-Lys(Dnp)-OH substrate; in short: as §1
# Homo sapiens [7] = species: Homo sapiens; assay: Selectivity ratio of Ki for human liver cathepsin H to Ki for human recombinant cathepsin B
# Homo sapiens [8] = species: Homo sapiens; assay: Selectivity ratio of Ki for human recombinant cathepsin L to Ki for human recombinant cathepsin B
# Procathepsin L = Procathepsin L (Homo sapiens, UniProt P07711); assay: Competitive inhibition of human recombinant cathepsin L endopeptidase activity using Z-FR-AMC substrate expressed in Escherichia coli assessed as inhibition constant for enzyme-inhibitor complex
# In short: (§2)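 Ki from rates at three substrate levels with inhibitor at 0, 20, 40, 60, 80, 100 and 200 μM. Enzymes were preactivated 5 min at 37 °C. CatL (recombinant, E. coli): 100 mM acetate pH 5.5, Z-Phe-Arg-AMC 0.5/1/4 μM. CatH (native, human liver): 100 mM phosphate pH 6.8, Arg-AMC 20/80/160 μM. Buffers held 0.1% PEG 8000, 5 mM DTT and 1.5 mM EDTA, plus 5% DMSO. Two runs in duplicate.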
# Pro-cathepsin H [9] = biological target: T2, Pro-cathepsin H (Homo sapiens, UniProt P09668); assay: Uncompetitive inhibition of human liver cathepsin H endopeptidase activity using R-AMC substrate assessed as inhibition constant for enzyme-substrate-inhibitor complex; in short: as §2
# T2 sequence (P09668 whole entry): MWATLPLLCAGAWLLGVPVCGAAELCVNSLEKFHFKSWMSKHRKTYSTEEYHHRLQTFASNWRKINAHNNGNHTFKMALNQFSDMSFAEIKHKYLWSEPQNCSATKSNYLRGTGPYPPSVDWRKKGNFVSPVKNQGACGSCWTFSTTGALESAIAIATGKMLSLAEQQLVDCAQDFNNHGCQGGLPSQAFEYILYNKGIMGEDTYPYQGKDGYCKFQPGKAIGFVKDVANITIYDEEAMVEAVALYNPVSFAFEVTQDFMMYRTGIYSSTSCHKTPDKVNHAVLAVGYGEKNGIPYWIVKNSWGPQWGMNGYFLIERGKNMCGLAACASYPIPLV
# Cathepsin B [10] = biological target: T1, Cathepsin B; assay: Inhibition of human recombinant cathepsin B exopeptidase activity using Abz-Gly-Ile-Val-Arg-Ala-Lys(Dnp)-OH substrate at 50 uM
# In short: (§3)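 Single-point screen at 50 μM inhibitor with 5% DMSO and 0.01% Triton X-100, at 37 °C. Endopeptidase: catB 5 nM with Z-Arg-Arg-AMC 5 μM, phosphate pH 6.0, ex 380/em 460 nm. Exopeptidase: catB 0.5 nM with Abz-GIVRAK(Dnp)-OH 1 μM, acetate pH 5.0, ex 320/em 420 nm. Relative inhibition = 100(1 − vi/vo). Two runs in duplicate.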
# Cathepsin B [11] = biological target: T1, Cathepsin B; assay: Inhibition of human recombinant cathepsin B endopeptidase activity using Z-Arg-Arg-AMC substrate at 50 uM; in short: as §3
# Cathepsin B [12] = biological target: T1, Cathepsin B; assay: Noncompetitive inhibition of cathepsin B (unknown origin) exopeptidase activity assessed as inhibition constant for enzyme-inhibitor complex
# Cathepsin B [13] = biological target: T1, Cathepsin B; assay: Mixed inhibition of cathepsin B (unknown origin) endopeptidase activity assessed as inhibition constant for enzyme-substrate-inhibitor complex
# Cathepsin B [14] = biological target: T1, Cathepsin B; assay: Mixed inhibition of cathepsin B (unknown origin) endopeptidase activity assessed as inhibition constant for enzyme-inhibitor complex
# Pro-cathepsin H [15] = biological target: T2, Pro-cathepsin H; assay: Noncompetitive inhibition of human liver cathepsin H endopeptidase activity using R-AMC substrate assessed as inhibition constant for enzyme-substrate-inhibitor complex
# In short: (§4)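 Native catH isolated from human liver was preactivated for 5 min at 37 °C in 100 mM phosphate pH 6.8 with 0.1% PEG 8000, 5 mM DTT and 1.5 mM EDTA. Arg-AMC was used at 20, 80 and 160 μM, with inhibitor at 0–200 μM (seven levels) and 5% DMSO. […] Run twice in duplicate.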
# Pro-cathepsin H [16] = biological target: T2, Pro-cathepsin H; assay: Noncompetitive inhibition of human liver cathepsin H endopeptidase activity using R-AMC substrate assessed as inhibition constant for enzyme-inhibitor complex; in short: as §4
# Cathepsin B [17] = biological target: T1, Cathepsin B; assay: Mixed inhibition of human recombinant cathepsin B exopeptidase activity using Abz-Gly-Ile-Val-Arg-Ala-Lys(Dnp)-OH substrate assessed as inhibition constant for enzyme-substrate-inhibitor complex
# In short: (§5)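 Recombinant human catB was preactivated for 5 min at 37 °C in 60 mM acetate pH 5.0 with 0.1% PEG 8000, 5 mM DTT and 1.5 mM EDTA. Abz-GIVRAK(Dnp)-OH was used at 1, 3 and 6 μM (Km 6.3 μM), with inhibitor at 0–200 μM (seven levels) and 5% DMSO. […] Run twice, each in duplicate.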
# Cathepsin B [18] = biological target: T1, Cathepsin B; assay: Mixed inhibition of human recombinant cathepsin B exopeptidase activity using Abz-Gly-Ile-Val-Arg-Ala-Lys(Dnp)-OH substrate assessed as inhibition constant for enzyme-inhibitor complex; in short: as §5
# Cathepsin B [19] = biological target: T1, Cathepsin B; assay: Uncompetitive inhibition of human recombinant […] assessed as inhibition constant for enzyme-substrate-inhibitor complex
# Chain of Procathepsin L (P07711 whole entry): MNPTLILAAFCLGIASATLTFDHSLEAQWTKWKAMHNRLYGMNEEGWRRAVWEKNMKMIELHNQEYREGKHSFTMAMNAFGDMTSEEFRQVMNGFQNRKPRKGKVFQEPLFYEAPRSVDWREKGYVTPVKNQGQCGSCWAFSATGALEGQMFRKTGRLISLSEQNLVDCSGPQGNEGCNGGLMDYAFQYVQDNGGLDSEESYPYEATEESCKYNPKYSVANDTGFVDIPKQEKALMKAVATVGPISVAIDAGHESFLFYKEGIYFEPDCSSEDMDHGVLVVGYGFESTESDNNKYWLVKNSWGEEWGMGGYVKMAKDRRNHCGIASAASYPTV
Structure (SMILES),Ki (Cathepsin B [2]) [µM],Ki (Cathepsin B [3]) [µM],Ki (Cathepsin B [6]) [µM],also measured
"CCCNC(=O)[C@H]1O[C@@H]1C(=O)N[C@H](C(=O)N1CCC[C@H]1C(=O)O)C(C)CC (single isomer, unassigned)",,,,inhibition at 5 µM (MCF-10A): 48%
N#CCNc1ccc([N+](=O)[O-])c2ccccc12,,,,inhibition (Cathepsin B [4]): inactive; inhibition (Cathepsin B [5]): inactive
O=[N+]([O-])c1ccc(NCc2ccccc2)c2ncccc12,127,349,364,
O=[N+]([O-])c1ccc(N2CCCC2)c2ccccc12,277,170,34,Ratio Ki (Homo sapiens [7]): 7; Ratio Ki (Homo sapiens [8]): > 6; Ki (Procathepsin L): 245 µM; Ki (Pro-cathepsin H [9]): 251 µM
O=[N+]([O-])c1ccc(N2CCCC2)c2ncccc12,,,,inhibition (Cathepsin B [4]): inactive
O=[N+]([O-])c1ccc(O)c2ncccc12 [NITROXOLINE],,,,Ratio Ki (Homo sapiens [7]): 7.4; Ratio Ki (Homo sapiens [8]): 4.8; inhibition (Cathepsin B [10]): 24.7%; inhibition (Cathepsin B [11]): 21.9%; Ki (Cathepsin B [12]): 272 µM; Ki (Cathepsin B [13]): 39.5 µM; Ki (Cathepsin B [14]): 154 µM
CC1CCN(c2ccc([N+](=O)[O-])c3cccnc23)CC1,105,207,24,Ratio Ki (Homo sapiens [7]): 9; Ratio Ki (Homo sapiens [8]): 6; Ki (Procathepsin L): 155 µM; Ki (Pro-cathepsin H [15]): 221 µM; Ki (Pro-cathepsin H [16]): 221 µM
O=[N+]([O-])c1ccc(N2CCOCC2)c2ncccc12,153,180,155,
N#CCN(Cc1ccccc1)Cc1cc([N+](=O)[O-])c2cccnc2c1O,,,,Ki (Cathepsin B [17]): 8 µM; Ki (Cathepsin B [18]): 79 µM; Ki (Cathepsin B [19]): 19 µM
N#CCN(CC#N)c1ccc([N+](=O)[O-])c2ccccc12,,,,inhibition (Cathepsin B [4]): inactive; inhibition (Cathepsin B [5]): inactive
O=C(O)c1cc([N+](=O)[O-])c2cccnc2c1O,,,,Ki (Cathepsin B [1]): 221 µM; Ki (Cathepsin B [19]): 117 µM

# Now from value to compound, other results behind:
Ki (Cathepsin B [2]) [µM],Ki (Cathepsin B [3]) [µM],Ki (Cathepsin B [6]) [µM],Structure (SMILES),also measured
125,181,,O=C(O)[C@@H]1CCCC[C@@H]1NCc1cc([N+](=O)[O-])c2cccnc2c1O,Ki (Cathepsin B [1]): 250 µM
116,203,243,C[C@@H]1CCCCN1Cc1cc([N+](=O)[O-])c2cccnc2c1O,
111,217,147,Nc1ccc([N+](=O)[O-])c2ccccc12,
74,132,130,CCOC(=O)[C@@H]1CCCC[C@@H]1NCc1cc([N+](=O)[O-])c2cccnc2c1O,
82,117,136,CCNCc1cc([N+](=O)[O-])c2cccnc2c1O,
87,129,156,CCOC(=O)N1CCN(Cc2cc([N+](=O)[O-])c3cccnc3c2O)CC1,
171,311,364,O=[N+]([O-])c1cc(CN2CCN(Cc3cccnc3)CC2)c(O)c2ncccc12,
